Measurements collected from several papers.
Protocols differ between the studies behind these lines.
BRD4 BD1: Bromodomain-containing protein 4, BD1 (BRD4, Homo sapiens, UniProt O60885)
BRD4 BD2: Bromodomain-containing protein 4, BD2 (BRD4, Homo sapiens, UniProt O60885)

Compound | target | assay | setting | quantity | value
COc1cc(C(=O)N2CCC(N3CCN(C)CC3)CC2)ccc1Nc1ncc2c(n1)N(C)c1ccccc1C(=O)N2C | BRD4 BD1 | thermal stability, DSF | 10 µM | ΔTm | 2.1 °C
Cn1cc(C(=O)Nc2cccc(C(=O)O)c2)ccc1=O | BRD4 BD1 | thermal stability, DSF | 100 µM | ΔTm | 0.9 °C
CC(C)[C@@H]1NC(=O)[C@@H]2CCCN2C(=O)[C@H](Cc2ccccc2)NC(=O)CSC[C@@H](C(=O)N[C@@H](Cc2ccc(O)cc2)C(N)=O)NC(=O)[C@H](Cc2c[nH]c3ccccc23)NC(=O)[C@H](CCCCN)NC(=O)[C@H](Cc2ccccc2)N(C)C(=O)[C@H](Cc2ccccc2)NC1=O | BRD4 BD1 | thermal stability, DSF | 100 µM | ΔTm | -0.52 °C
CN(C)CCN1CCN(c2nc(NCc3cccc(Cl)c3)c3cc(-c4ccc(=O)n(C)c4)ccc3n2)CC1 | BRD4 BD2 | thermal stability, DSF | 250 µM | ΔTm | 11 °C
Cc1cnc(Nc2ccc(OCCN3CCCC3)cc2)nc1Nc1cccc(S(=O)(=O)NC(C)(C)C)c1 | BRD4 BD1 | thermal stability, DSF | 10 µM | ΔTm | 3.8 °C
NS(=O)(=O)c1ccc(Nc2nc(-c3ccc(F)cc3)c3ccccc3n2)cc1 | BRD4 BD2 | binding, competition with immobilised ligand | 1 µM | remaining binding | 4%
CC(C)(C)c1cc(NC(=O)Nc2ccc(-c3cn4c(n3)sc3cc(OCCN5CCOCC5)ccc34)cc2)no1 | BRD4 BD1 | thermal stability, DSF | 100 µM | ΔTm | < 1 °C
Cc1cc2c(NC(=O)c3cccc(C(=O)O)c3)cccc2nn1 | BRD4 BD1 | thermal stability, DSF | 100 µM | ΔTm | 1.4 °C
C[S+]([O-])c1ccc(-c2nc(-c3ccncc3)c(-c3ccc(F)cc3)[nH]2)cc1 (stereo not drawn) | BRD4 BD1 | thermal stability, DSF | 10 µM | ΔTm | 1.32 °C
